Consider two compounds from article PMC3781598 (Pharmaceutical research, 2013).

One series addresses CYP2D6 (Homo sapiens, UniProt P10635). Briefly: Metabolic stability phenotyping with recombinantly expressed CYPs. Format: in vitro ADME. The note with it: recombinant CYP2D6, pH 7.4. Put shortly: (§1)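 Each recombinant human CYP at 100 pmol/ml with 1 μM test compound in potassium phosphate pH 7.4, 3.33 mM MgCl2. Prewarmed 10 min at 37 °C, then started with NADPH regenerating system; no-NADPH buffer controls. Aliquots at 0–45 min quenched in methanol with buspirone internal standard. MS peak-area ratios gave ln(ratio)-vs-time slope, converted to T1/2. Duplicates.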

In a further series the target is CYP2C19 (Homo sapiens, UniProt P33261). The series is described as above. Format: in vitro ADME. To be noted: recombinant CYP2C19, pH 7.4. Put shortly: as §1
CYP2C19, sequence (P33261 whole entry): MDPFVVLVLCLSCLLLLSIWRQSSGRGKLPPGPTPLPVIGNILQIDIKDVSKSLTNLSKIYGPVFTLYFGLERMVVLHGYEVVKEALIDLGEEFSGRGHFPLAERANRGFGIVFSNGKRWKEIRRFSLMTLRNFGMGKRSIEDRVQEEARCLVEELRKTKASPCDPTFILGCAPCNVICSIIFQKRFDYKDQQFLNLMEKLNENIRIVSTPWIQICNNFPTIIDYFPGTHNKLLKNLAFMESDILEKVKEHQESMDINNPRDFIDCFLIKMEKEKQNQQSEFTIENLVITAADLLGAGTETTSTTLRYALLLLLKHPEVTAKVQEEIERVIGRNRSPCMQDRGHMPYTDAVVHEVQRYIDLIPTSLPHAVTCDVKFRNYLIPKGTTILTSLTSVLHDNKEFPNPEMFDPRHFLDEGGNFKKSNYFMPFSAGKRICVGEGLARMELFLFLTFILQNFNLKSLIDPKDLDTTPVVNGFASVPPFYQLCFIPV
The target in the next series is hERG (Homo sapiens, UniProt Q12809). Nature of the series: hERG patch clamp assay. Format: cell-based. The note with it: for inhibition at 10 µM: human. Put shortly:
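hERG inhibition by patch clamp, measured as block of the tail current. Highest test concentration was 10 μM.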

In series [1] the target is T1, human CYP2A6 (Homo sapiens, UniProt P11509).
T1 sequence (P11509 with tags, fused parts or gaps limits assumed): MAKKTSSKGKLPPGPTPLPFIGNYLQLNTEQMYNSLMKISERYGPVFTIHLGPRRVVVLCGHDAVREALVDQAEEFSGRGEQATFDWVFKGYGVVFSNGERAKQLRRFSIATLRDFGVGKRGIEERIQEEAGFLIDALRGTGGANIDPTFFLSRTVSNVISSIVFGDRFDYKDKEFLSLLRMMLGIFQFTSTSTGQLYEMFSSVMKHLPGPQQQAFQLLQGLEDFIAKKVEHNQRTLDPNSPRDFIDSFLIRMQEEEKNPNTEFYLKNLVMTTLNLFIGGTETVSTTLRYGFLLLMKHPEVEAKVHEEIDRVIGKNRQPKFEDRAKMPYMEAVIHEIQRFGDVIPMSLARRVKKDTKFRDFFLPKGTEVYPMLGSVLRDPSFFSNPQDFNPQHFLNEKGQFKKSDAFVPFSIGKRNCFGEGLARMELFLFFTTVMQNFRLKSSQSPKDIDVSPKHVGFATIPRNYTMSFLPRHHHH
Briefly: Coumarin metabolism assay.

Another series deals with CYP3A4 (Homo sapiens, UniProt P08684). Briefly: Metabolic stability phenotyping with recombinantly expressed CYPs. Format: in vitro ADME. To be noted: recombinant CYP3A4, pH 7.4. A digest of the protocol: as §1
CYP3A4, sequence (P08684 2-503 limits assumed): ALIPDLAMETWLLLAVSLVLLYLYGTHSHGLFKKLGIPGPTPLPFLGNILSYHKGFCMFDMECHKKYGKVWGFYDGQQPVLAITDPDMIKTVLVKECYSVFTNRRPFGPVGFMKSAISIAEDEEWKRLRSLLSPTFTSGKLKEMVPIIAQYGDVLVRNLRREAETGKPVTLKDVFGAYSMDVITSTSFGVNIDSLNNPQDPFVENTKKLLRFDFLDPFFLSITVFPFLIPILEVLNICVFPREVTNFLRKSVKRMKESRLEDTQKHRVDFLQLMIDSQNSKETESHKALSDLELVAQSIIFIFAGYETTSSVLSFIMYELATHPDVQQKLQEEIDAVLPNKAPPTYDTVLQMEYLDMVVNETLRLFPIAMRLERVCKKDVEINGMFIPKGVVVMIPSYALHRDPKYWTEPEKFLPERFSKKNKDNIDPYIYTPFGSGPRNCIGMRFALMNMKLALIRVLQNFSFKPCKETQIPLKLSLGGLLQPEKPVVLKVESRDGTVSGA
Series [2] addresses T2, human CYP2A13 (Homo sapiens, UniProt Q16696).
T2 sequence (Q16696 25-494): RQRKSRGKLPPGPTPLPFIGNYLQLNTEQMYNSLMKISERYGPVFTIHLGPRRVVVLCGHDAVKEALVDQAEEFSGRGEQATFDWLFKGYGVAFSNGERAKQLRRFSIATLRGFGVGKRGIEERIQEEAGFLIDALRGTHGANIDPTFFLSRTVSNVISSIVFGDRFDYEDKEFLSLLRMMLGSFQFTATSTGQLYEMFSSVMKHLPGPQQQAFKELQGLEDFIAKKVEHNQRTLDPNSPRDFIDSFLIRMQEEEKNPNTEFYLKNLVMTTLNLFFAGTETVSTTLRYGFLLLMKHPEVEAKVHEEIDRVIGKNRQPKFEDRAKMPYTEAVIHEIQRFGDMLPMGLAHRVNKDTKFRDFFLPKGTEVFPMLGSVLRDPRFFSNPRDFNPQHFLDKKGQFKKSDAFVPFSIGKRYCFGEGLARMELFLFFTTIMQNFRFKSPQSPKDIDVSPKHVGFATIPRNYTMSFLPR
Nature of the series: Spectral ligand binding assay. The note with it: for Spectral shift type 2A13: UV/Vis difference spectra.

The nature of series [3]: Metabolic stability in liver microsomes. Format: in vitro ADME, male Sprague-Dawley rat. The note with it: for half-life at 1 μM / microsomal CLint at 1 μM: male, Sprague-Dawley, rat, liver microsomes, pH 7.4; for Percent Loss of Substrate: rat liver microsomes, 1 μM, 20-minute incubation. Put shortly:
(§2)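 Pooled liver or lung microsomes (male B6C2F1 mouse, male Sprague-Dawley rat, human) at 1.0 mg protein/ml in 50 mM potassium phosphate pH 7.4, 3 mM MgCl2, 1 mM EDTA. […] Stopped at 0, 5, 10, 20 min with acetonitrile containing antipyrene, then LC/MS/MS. Single-exponential kel gave T1/2. CLint = kel × incubation volume/mg protein.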

The nature of series [4]: Metabolic stability in liver microsomes. Format: in vitro ADME, human. To be noted: for Percent Loss of Substrate / substrate remaining: human liver microsomes; for Percent Loss of Substrate: 1 μM, 20-minute incubation; for substrate remaining: at the end of 20 min; for half-life at 1 μM / microsomal CLint at 1 μM: human, liver microsomes, pH 7.4. Put shortly:
as §2

The target in series [5] is T1, human CYP2A6. Briefly: Spectral ligand binding assay. The note with it: for Kd 2A6: spectral titration, ≥ = minimal Kd value.
The test system of the next series is genetic toxicity. Briefly: Ames test. To be noted: compound concentrations 5-100 μM. Type of series: cell-based.
A short description of series [6]: Metabolic stability in lung microsomes. Type of series: in vitro ADME, male B6C2F1 mouse. To be noted: for half-life at 1 μM / microsomal CLint at 1 μM: male, B6C2F1, mouse, lung microsomes, pH 7.4; for Percent Loss of Substrate: mouse lung microsomes, 1 μM, 20-minute incubation. Put shortly:
as §2

A short description of series [7]: Metabolic stability in lung microsomes. To be noted: human lung microsomes, 1 μM, 20-minute incubation. Format: in vitro ADME. A digest of the protocol:
as §2

Another series deals with CYP2A6 / CYP2A13. Briefly: Coumarin metabolism assay. The note with it: human, pH 7.4, probe coumarin (7-hydroxylation), Selectivity Ki (2A6)/ Ki (2A13), ratio of the CYP2A6 value to the CYP2A13 value.
For series [8], the target named is T3, human CYP2A13 (Homo sapiens, UniProt Q16696).
T3 sequence (Q16696 with tags, fused parts or gaps limits assumed): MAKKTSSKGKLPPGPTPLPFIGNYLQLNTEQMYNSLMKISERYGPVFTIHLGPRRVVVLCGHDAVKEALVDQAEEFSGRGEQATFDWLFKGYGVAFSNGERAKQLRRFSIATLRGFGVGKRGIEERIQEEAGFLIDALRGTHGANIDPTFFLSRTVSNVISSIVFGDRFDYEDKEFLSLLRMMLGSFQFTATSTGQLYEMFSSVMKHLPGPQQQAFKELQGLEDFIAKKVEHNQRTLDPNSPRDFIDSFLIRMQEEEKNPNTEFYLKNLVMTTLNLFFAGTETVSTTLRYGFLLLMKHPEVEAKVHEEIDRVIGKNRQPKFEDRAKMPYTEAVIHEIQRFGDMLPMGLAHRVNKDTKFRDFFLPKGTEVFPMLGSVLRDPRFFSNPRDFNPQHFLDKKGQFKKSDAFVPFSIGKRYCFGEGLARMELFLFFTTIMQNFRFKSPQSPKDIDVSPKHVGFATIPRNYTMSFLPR
Briefly: Coumarin metabolism assay.

[9] abbreviates: Kd 2A13, spectral titration, ≥ = minimal Kd value.

Entries after “also recorded” stand apart in the source; their conditions may differ. Bounds are passed on as bounds.

hERG, sequence (Q12809 whole entry): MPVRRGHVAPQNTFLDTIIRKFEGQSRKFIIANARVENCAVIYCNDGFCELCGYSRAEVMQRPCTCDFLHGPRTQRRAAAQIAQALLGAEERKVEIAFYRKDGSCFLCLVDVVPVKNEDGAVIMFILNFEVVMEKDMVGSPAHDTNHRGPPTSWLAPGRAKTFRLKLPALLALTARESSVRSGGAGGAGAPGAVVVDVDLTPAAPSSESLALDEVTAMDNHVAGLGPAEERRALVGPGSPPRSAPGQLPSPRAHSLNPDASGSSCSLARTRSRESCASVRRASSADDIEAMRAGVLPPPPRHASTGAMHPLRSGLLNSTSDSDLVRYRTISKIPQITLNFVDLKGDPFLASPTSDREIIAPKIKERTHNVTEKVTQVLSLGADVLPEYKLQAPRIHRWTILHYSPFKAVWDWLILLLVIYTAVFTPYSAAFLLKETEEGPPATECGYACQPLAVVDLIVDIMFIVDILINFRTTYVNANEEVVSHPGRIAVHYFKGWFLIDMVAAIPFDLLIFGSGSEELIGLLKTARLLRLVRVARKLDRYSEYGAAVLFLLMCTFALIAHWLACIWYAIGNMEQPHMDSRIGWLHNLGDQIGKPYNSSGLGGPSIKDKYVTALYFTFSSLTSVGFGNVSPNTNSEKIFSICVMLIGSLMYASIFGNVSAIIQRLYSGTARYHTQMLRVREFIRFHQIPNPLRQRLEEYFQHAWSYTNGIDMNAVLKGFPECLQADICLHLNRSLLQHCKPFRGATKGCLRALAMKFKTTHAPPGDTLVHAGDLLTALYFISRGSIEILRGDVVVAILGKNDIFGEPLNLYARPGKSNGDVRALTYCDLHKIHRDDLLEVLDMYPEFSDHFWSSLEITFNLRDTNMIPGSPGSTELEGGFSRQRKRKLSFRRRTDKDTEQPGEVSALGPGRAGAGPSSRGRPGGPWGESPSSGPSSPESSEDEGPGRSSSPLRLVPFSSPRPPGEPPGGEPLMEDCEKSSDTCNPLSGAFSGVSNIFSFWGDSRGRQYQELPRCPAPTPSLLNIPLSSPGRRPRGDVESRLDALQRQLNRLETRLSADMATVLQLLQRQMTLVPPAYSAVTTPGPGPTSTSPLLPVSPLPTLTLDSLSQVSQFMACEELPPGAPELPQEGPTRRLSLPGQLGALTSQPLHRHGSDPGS
CYP2D6, sequence (P10635 whole entry): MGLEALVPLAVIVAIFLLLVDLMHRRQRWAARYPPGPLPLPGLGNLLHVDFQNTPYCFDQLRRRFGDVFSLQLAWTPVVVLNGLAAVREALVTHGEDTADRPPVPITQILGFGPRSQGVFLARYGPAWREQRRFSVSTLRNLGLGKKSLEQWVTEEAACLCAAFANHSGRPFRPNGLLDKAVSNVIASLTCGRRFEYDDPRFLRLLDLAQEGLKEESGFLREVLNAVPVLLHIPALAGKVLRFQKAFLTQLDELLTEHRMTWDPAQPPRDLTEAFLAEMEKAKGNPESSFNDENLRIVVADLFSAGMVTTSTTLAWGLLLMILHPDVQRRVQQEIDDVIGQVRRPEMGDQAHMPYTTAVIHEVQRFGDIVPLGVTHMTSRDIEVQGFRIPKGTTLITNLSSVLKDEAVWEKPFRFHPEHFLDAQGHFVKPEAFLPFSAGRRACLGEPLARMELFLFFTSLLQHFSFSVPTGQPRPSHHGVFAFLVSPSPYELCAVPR

As to `Clc1ccccc1CN1CCOCC1` [Compound 3, 4-(2-chlorobenzyl)morpholine], the half-life at 1 μM on CYP2D6 worked out at 61 min; at CYP2C19 it was 13 min; on CYP3A4 it was 33 min; in series [3], 4.7 min; in [4], 22.9 min; in series [6], 1.6 min. The IC50 against hERG is > 10 µM. The same compound gave an inhibition at 10 µM against hERG of 13.9%. The Ki is ≥ 1000 µM at human CYP2A6 [1] and 39.7 ± 4.3 µM on human CYP2A13 [8]. Moreover, on human CYP2A13 [2] (setting [9]), the Kd was determined as 5.9 ± 3.4 µM. Moreover, at human CYP2A13 [2], the “Spectral shift type 2A13” value is “I”. For the same compound, the microsomal CLint at 1 μM in [3] turned out to be 149 µL/min/mg; in series [4], 30.3 µL/min/mg; in series [6], 433 µL/min/mg. The “Percent Loss of Substrate” value is 96.7% in series [3], 47.0% in series [4], 99.9% in [6] and “No Loss/No Loss” in series [7]. The substrate remaining in [4] is on record as 53%. The “Kd 2A6” value at human CYP2A6 [5] is “No ^** Spectral Shift”. Moreover, the Ames test revertants result with genetic toxicity is “few or no revertants”. Further, the selectivity ratio at 10 min in the series with CYP2A6 / CYP2A13 was ≥ 25.

In the case of `Fc1cccc(Cl)c1CN1CCOCC1` [Compound 7, 4-(2-chloro-6-fluorobenzyl)morpholine], the half-life at 1 μM was 78 min on CYP2D6; 18 min at CYP2C19; 25 min on CYP3A4; 4 min in series [3]; 7.6 min in series [4]; 1.3 min in [6]. Besides, the IC50 against hERG was > 10 µM. The compound further came in with an inhibition at 10 µM against hERG of 24.8%. For the same compound, the figures for the Ki at human CYP2A6 [1] and at human CYP2A13 [8] were 287 µM and 38.1 µM, respectively. For the same compound, the Kd was 5.2 µM on human CYP2A13 [2] (setting [9]) and ~2 µM on human CYP2A13 [2] (Kd CYP2A13, follow-up titration of HTS hit, Figure 1D). In addition, at human CYP2A13 [2], the “Spectral shift type 2A13” value is “I”. The values for the microsomal CLint at 1 μM in [3], in series [4] and in series [6] were 173 µL/min/mg, 91.4 µL/min/mg and 551 µL/min/mg, respectively. The “Percent Loss of Substrate” value is listed as 97.3% in series [3], 85.5% in [4], 100% in [6] and “No Loss/No Loss” in series [7]. The compound also returned a substrate remaining in series [4] of 14%. For the same compound, the “spectral shift with 2A6” value on human CYP2A6 [5] (follow-up titration of HTS hit, Figure 1D) is “no spectral shift”. The “Kd 2A6” value on human CYP2A6 [5] is recorded as “did not cause a spectral shift; also recorded: No ^** Spectral Shift”. Besides, the Ames test revertants entry with genetic toxicity is “few or no revertants”. Besides, in the series with CYP2A6 / CYP2A13, the selectivity ratio at 10 min turned out to be 7.5.
